Bounds are passed on as bounds.

The source of these data is ChEMBL document CHEMBL4765392, “Development of coumarine derivatives as potent anti-filovirus entry inhibitors targeting viral glycoprotein” (Eur J Med Chem, 2020).

A short description of data set [1]: Cytotoxicity against human A549 cells assessed as reduction in cell viability by Celltiter-Glo assay. In kind it is cell-based. In a few lines: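 Low-passage A549 cells seeded at 5000/well 24 h ahead, then exposed for 48 h to 3-fold serial compound dilutions in fresh media without virus. Viability read by CellTiter-Glo luminescence and normalized to medium-only cells. CC50 from logistic regression fit of dose-response curves.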

For data set [2], the system named is envelope glycoprotein of Marburgvirus. As to the kind of experiment: Selectivity index, ratio of CC50 for human A549 cells to IC50 for inhibition of envelope glycoprotein in HIV pseudotyped Marburgvirus infected in human A549 cells assessed as reduction in virus entry. The data set is classed as toxicity, cell-based. Conditions: read-out: Ratio CC50/IC50. The gist of the method: (§1)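 IC50 wells also got HIV luciferase pseudovirions bearing MARV GP or EBOV GP, read by luciferase. CC50 wells got fresh media, read by CellTiter-Glo. Both values come from logistic dose-response fits, and the index is CC50 divided by IC50.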

The nature of data set [3]: Inhibition of envelope glycoprotein in HIV pseudotyped Zaire Ebolavirus infected in human A549 cells assessed as reduction in virus entry measured after 48 hrs by luciferase reporter gene assay. In kind it is cell-based. The settings on record: A549, 48 h. The gist of the method: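 A549 cells (5000/well, seeded 24 h prior) incubated 48 h with 3-fold serial compound dilutions premixed with HIV-backbone luciferase pseudovirions bearing EBOV GP. Entry quantified by luciferase signal, normalized to virus-alone cells. IC50 from logistic regression of dose-response curves.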
In general terms: A reporter such as luciferase makes a cellular process visible.

Data set [4] concerns envelope glycoprotein of Zaire Ebolavirus. As to the kind of experiment: Selectivity index, ratio of CC50 for human A549 cells to IC50 for inhibition of envelope glycoprotein in HIV pseudotyped Zaire Ebolavirus infected in human A549 cells assessed as reduction in virus entry. The data set is classed as toxicity, cell-based. The settings on record: read-out: Ratio CC50/IC50. The gist of the method: as §1

One may read the CC50 as the concentration at which the toxic effect on the cells reaches its halfway point. For orientation: IC50 means the concentration that gives 50% inhibition. On to `COc1ccc(Cc2c(C)c3ccc(OCC(O)CN4CCC(C(N)=O)CC4)cc3oc2=O)c(Br)c1` (configuration not stated), for which the CC50 in data set [1] turned out to be 44.4 µM. For the same molecule, the figures for the selectivity ratio in data set [2] and in data set [4] were 8.6 and 18, respectively. In data set [3], the IC50 is 2.5 µM.
Taken in the same sequence, the figures for `Cc1c(Cc2ccccc2)c(=O)oc2cc(OCC(O)CNCc3ccccc3)ccc12` (configuration not stated) were > 100 µM, 45.5, > 75 and 1.3 µM.
With `Cc1c(Cc2ccc(OC(F)(F)F)cc2)c(=O)oc2cc(OCC(O)CN3CCC(C(N)=O)CC3)ccc12` (configuration not stated), the CC50 in data set [1] is 68.2 µM. In addition, the selectivity ratio in data set [2] came out at 56.8; in data set [4] it was 136. For the same molecule, the IC50 in data set [3] was determined as 0.5 µM.
On to `Cc1c(Cc2ccccc2)c(=O)oc2cc(OCC(O)CN3CCC(C(N)=O)CC3)ccc12` (configuration not stated), for which the CC50 in data set [1] was > 100 µM. The selectivity ratio in data set [2] was 3.4; in data set [4], > 29.4. Besides, the IC50 in data set [3] came to 3.4 µM.
As to `Cc1c(Cc2ccccc2)c(=O)oc2cc(OCC(O)CNCCc3ccncc3)ccc12` (configuration not stated), the CC50 in data set [1] was > 100 µM. For the same molecule, the selectivity ratio in data set [2] is 36.6; in data set [4] it was > 111. The IC50 in data set [3] was 0.9 µM.
As to `Cc1c(Cc2ccc(F)cc2)c(=O)oc2cc(OCC(O)CN3CCC(C(N)=O)CC3)ccc12` (configuration not stated), the CC50 in data set [1] is 89.3 µM. Also, the selectivity ratio in data set [2] amounted to 83.7; in data set [4] it was 78.8. Also, in data set [3], the IC50 was found to be 1.1 µM.
Regarding `NC(=O)C1CCN(CC(O)COc2ccc3c(-c4ccccc4)c(Cc4ccccc4)c(=O)oc3c2)CC1` (configuration not stated), in data set [1], the cytotoxic concentration (CC50) worked out at 25.2 µM. Also, the selectivity ratio turned out to be 11.6 in data set [2] and 8.6 in data set [4]. For the same molecule, the IC50 in data set [3] turned out to be 2.9 µM.
Taken in the same sequence, the figures for `Cc1c(Cc2ccc(-c3ccccc3)cc2)c(=O)oc2cc(OCC(O)CN3CCC(C(N)=O)CC3)ccc12` (configuration not stated) were > 100 µM, 111, > 143 and 0.7 µM.
Taken in the same sequence, the figures for `Cc1ccc2nc(NCC(O)COc3ccc4c(C)c(Cc5ccccc5)c(=O)oc4c3)sc2c1` (configuration not stated) were > 100 µM, 11.3, > 9.8 and 10.2 µM.
The like results for `Cc1c(Cc2ccc(C(F)(F)F)cc2)c(=O)oc2cc(OCC(O)CN3CCC(C(N)=O)CC3)ccc12` (configuration not stated) were, in that order, 89.3 µM, 83.7, 78.8 and 1.1 µM.
Turning to `NC(=O)C1CCN(CC(O)COc2ccc3c(C4CC4)cc(=O)oc3c2)CC1` (configuration not stated), the CC50 in data set [1] was > 100 µM. The selectivity ratio in data set [2] is 3; in data set [4], > 5.7. Besides, the IC50 in data set [3] was determined as 17.7 µM.
Taken in the same sequence, the figures for `Cc1c(Cc2ccc(-c3ccc(F)cc3)cc2)c(=O)oc2cc(OCC(O)CN3CCC(C(N)=O)CC3)ccc12` (configuration not stated) were 19.3 µM, 18.1, 13.1 and 1.5 µM.
For `Cc1cc(=O)oc2cc(OCC(O)CN3CCC(C(N)=O)CC3)ccc12` (configuration not stated), in data set [1], the CC50 is > 100 µM. Besides, the values for the selectivity ratio in data set [2] and in data set [4] were 12 and > 10.8, respectively. In data set [3], the IC50 came out at 9.3 µM.
Take `Cc1c(Cc2ccc(F)cc2F)c(=O)oc2cc(OCC(O)CN3CCC(C(N)=O)CC3)ccc12` (configuration not stated): the CC50 in data set [1] was > 100 µM. Also, the values for the selectivity ratio in data set [2] and in data set [4] were 23.6 and > 81.1, respectively. Moreover, the IC50 in data set [3] amounted to 1.2 µM.
Take `Cc1c(Cc2cccc(F)c2)c(=O)oc2cc(OCC(O)CN3CCC(C(N)=O)CC3)ccc12` (configuration not stated): in data set [1], the CC50 is 53.3 µM. The values for the selectivity ratio in data set [2] and in data set [4] were 22.5 and 34, respectively. Moreover, the IC50 in data set [3] was found to be 1.6 µM.
The like results for `Cc1c(Cc2ccccc2)c(=O)oc2cc(OCC(CN3CCC(C(N)=O)CC3)Oc3ccccc3F)ccc12` (configuration not stated) were, in that order, 79.6 µM, 3.9, 3.5 and 22.5 µM.
For `Cc1c(Cc2ccccc2)c(=O)oc2cc(OCC(O)CNc3nccs3)ccc12` (configuration not stated), in data set [1], the CC50 came out at 93 µM. Besides, the results for the selectivity ratio in data set [2] and in data set [4] were 33.2 and 44.3, respectively. Moreover, in data set [3], the IC50 worked out at 2.1 µM.
Taken in the same sequence, the figures for `Cc1c(Cc2ccc(OC(F)(F)F)cc2)c(=O)oc2cc(OCC(O)CNc3nccs3)ccc12` (configuration not stated) were 99 µM, 82.5, 66 and 1.5 µM.
